Results taken from article PMC4409786 (Cancer discovery, 2014).
pIC50: −log10 of the molar value. Counter-ions that a name gives are not always drawn.

Key:
LNCaP cells [1] = test: HGF-induced invasion assay; assay type: cell-based; conditions: natively express TMPRSS2, p<0.01
Procedure, shortened: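 Invasion through basement-membrane matrix, measured with a commercial 96-well invasion kit. LNCaP cells are exposed to exogenous paracrine-acting HGF and compared with serum-free medium.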

thrombin = thrombin (Homo sapiens, UniProt P00734); test: Thrombin inhibition; assay type: biochemical
matriptase = target: T1, matriptase (Homo sapiens, UniProt Q9Y5Y6); test: Matriptase protease inhibition with optimal peptide substrate; assay type: biochemical
T1 sequence (Q9Y5Y6 1-855): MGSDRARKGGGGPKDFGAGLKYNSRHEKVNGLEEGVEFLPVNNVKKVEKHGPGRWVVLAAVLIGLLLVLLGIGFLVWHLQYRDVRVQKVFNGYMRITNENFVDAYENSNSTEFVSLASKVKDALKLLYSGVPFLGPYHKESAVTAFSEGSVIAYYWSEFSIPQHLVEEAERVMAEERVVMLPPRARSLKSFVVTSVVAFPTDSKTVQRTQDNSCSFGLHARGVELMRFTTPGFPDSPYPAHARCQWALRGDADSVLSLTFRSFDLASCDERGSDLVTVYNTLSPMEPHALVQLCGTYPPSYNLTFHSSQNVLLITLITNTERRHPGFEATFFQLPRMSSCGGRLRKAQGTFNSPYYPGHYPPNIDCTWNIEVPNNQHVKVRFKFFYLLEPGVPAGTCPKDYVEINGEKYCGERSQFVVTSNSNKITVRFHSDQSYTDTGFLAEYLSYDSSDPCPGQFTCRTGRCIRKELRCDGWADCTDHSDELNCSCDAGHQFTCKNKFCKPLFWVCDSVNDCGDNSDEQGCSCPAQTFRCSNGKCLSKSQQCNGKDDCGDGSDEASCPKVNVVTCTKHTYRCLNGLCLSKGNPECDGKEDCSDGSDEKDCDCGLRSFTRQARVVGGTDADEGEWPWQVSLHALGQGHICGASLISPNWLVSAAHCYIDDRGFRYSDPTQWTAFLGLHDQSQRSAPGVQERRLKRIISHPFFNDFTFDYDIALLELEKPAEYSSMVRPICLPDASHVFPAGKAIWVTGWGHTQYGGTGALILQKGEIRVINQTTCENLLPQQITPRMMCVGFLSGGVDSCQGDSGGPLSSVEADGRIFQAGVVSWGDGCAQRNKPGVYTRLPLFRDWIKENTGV
Procedure, shortened: (§1)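 Each enzyme is assayed with its optimal peptide substrate, and substrate concentrations are determined after 30 minutes.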

hepsin = hepsin (Homo sapiens, UniProt P05981); test: Hepsin protease inhibition with optimal peptide substrate; assay type: biochemical
Procedure, shortened: as §1

DU145 cells [2] = test: In vitro cell toxicity, DU145; assay type: cell-based; conditions: DU145, 48-hour, 0μM to 250μM
PC-3^TMPRSS2 cells = test: Matrigel invasion assay, HGF-promoted; assay type: cell-based; conditions: PC-3^TMPRSS2, p<0.01
Procedure, shortened: (§2)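 TMPRSS2 coding sequence is cloned and transfected into DU145 or PC3 cells, and stable lines are selected with antibiotic; vector-transfected cells are the controls. Invasion through Matrigel is measured with a commercial 96-well invasion kit, under standard culture (serum) conditions or with added HGF, alongside serum-free medium.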

HepG2 cells = test: In vitro cell toxicity, HepG2; assay type: cell-based; conditions: HepG2, 48-hour, 0μM to 250μM
TRAMP mice = test: In vivo treatment of TRAMP mice: primary tumor and spontaneous metastasis; parameters: species or system mouse; conditions: 30mg/kg intraperitoneal three times per week, p=0.04 versus vehicle
DU145^TMPRSS2 cells = test: Matrigel invasion assay, HGF-promoted; assay type: cell-based; conditions: DU145^TMPRSS2, p<0.01
Procedure, shortened: as §2

trypsin = test: Trypsin inhibition; assay type: biochemical; conditions: read-out: IC50 for trypsin
C4-2B cells = test: HGF-induced invasion assay; assay type: cell-based; conditions: natively express TMPRSS2, p<0.01
LNCaP cells [3] = test: In vitro cell toxicity, LNCaP; assay type: cell-based; conditions: 48-hour, 0μM to 250μM
PC3 cells = test: In vitro cell toxicity, PC3; assay type: cell-based; conditions: PC3, 48-hour, 0μM to 250μM
DU145 cells [4] = test: DU145 invasion with prostate fibroblast conditioned medium and TMPRSS2; assay type: cell-based
prostate bone metastasis = conditions: human clinical trials ref 42; cited from earlier work

Sequence of hepsin (P05981 whole entry): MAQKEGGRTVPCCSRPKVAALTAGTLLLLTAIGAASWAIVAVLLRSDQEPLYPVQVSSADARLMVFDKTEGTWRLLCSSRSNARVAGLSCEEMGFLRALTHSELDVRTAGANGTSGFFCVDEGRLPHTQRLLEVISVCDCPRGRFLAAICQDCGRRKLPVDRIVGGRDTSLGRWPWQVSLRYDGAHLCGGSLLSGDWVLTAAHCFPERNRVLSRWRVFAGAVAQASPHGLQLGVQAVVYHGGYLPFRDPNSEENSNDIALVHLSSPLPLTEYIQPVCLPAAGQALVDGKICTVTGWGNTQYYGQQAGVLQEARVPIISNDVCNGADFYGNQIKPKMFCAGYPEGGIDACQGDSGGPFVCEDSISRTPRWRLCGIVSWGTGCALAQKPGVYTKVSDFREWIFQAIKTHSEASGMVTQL

CN(Cc1cc(Br)cc(Br)c1N)C1CCCCC1 [BHH, bromhexine hydrochloride]
HGF-induced invasion (LNCaP cells [1]): significantly attenuated
pIC50 (thrombin): < 4.00
pIC50 (matriptase): 4.24
pIC50 (hepsin): 4.46
toxicity (DU145 cells [2]): No significant toxicity
migration and invasion phenotypes promoted by HGF (PC-3^TMPRSS2 cells): significantly reduced
toxicity (HepG2 cells): No significant toxicity
incidence of distant metastasis to lung and liver sites (TRAMP mice): 20%
migration and invasion phenotypes promoted by HGF (DU145^TMPRSS2 cells): significantly reduced
pIC50 (trypsin): < 4.00
HGF-induced invasion (C4-2B cells): significantly attenuated
toxicity (LNCaP cells [3]): No significant toxicity
toxicity (PC3 cells): No significant toxicity

Cc1[nH]c(/C=C2\C(=O)Nc3ccc(S(=O)(=O)N(C)c4cccc(Cl)c4)cc32)c(C)c1C(=O)N1CCN(C)CC1 [SU11274]
increase of cellular invasion by fibroblast conditioned medium and TMPRSS2 (DU145 cells [4]): abolished

COc1cc2nccc(Oc3ccc(NC(=O)C4(C(=O)Nc5ccc(F)cc5)CC4)cc3)c2cc1OC [cabozantinib]
prostate bone metastasis response (prostate bone metastasis): Striking regressions
